Reference: PubChem BioAssay AID602218 (Southern Research Specialized Biocontainment Screening …, 2012)
Results filed as inconclusive are left out. The source made the active and inactive calls.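 How the source made its calls: active means inhibition of at least 30% at any tested concentration; inactive means the rest, inconclusive results apart.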

Target: M18 aspartyl aminopeptidase (Plasmodium falciparum 3D7)
Experiment: PfM18AAP enzyme inhibitors, dose response, counter-screen for PfM17LAP inhibitor project, biochemical, QFRET fluorogenic substrate, set 2 (AID 602218)
Settings: recombinant PfM18AAP, H-Glu-NHMec fluorogenic cleavage
Summary of the method: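 Technique – released NHMec fluorescence, excitation 370 nm, emission 460 nm · System – purified recombinant Plasmodium falciparum M18 aspartyl aminopeptidase (rPFM18AAP) · Evaluation – percent inhibition versus controls, IC50 by four-parameter logistic fit · Replication – triplicate · Times – 90 min reaction, room temperature · Medium – Tris-HCl buffer pH 7.5 with 2 mM CoCl2, 2% DMSO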

For `CCCCOc1ccc(C(=O)NO)cc1`, the IC50 was 12.7 µM.

`CCOc1ccc(CC(=O)NO)cc1` gave an IC50 of 34.1 µM.

`CCCCCCCCCC(=O)NO` showed an IC50 of 18 µM.

`O=C(Cc1ccc(OCc2ccccc2)cc1)NO` gave an IC50 of 9.64 µM.

Compound `COc1ccc(CCCC(=O)NO)cc1` has an IC50 of 14.6 µM.

`O=C(Cc1ccc(Oc2ccccc2)cc1)NO` showed an IC50 of 7.13 µM.

`CN(O)C(=O)Cc1ccc(OCc2ccccc2)cc1` gave an IC50 of 29.2 µM.

With `CCCCOc1ccc(CNc2c(N(O)Cc3ccccc3)c(=O)c2=O)cc1` the inhibition (at 25 µM (top of the series)) was “inactive”.

`CCCCOc1ccc(CC(=O)NO)cc1` showed an IC50 of 10 µM.

Work on `CCCCc1ccc(CC(=O)NO)cc1` yielded an IC50 of 13.7 µM.

`CCCCOc1ccc(CC(=O)N(C)O)cc1` was tested, and the IC50 was 40.2 µM.

For `CCCCOc1ccc(CCC(=O)NO)cc1`, the IC50 was 18.5 µM.

Compound `CCCCOc1ccc(CNc2c(N(C)O)c(=O)c2=O)cc1` has an IC50 of 65.4 µM.

With `COC(=O)Cc1ccc(OCCN(C)C)cc1` the inhibition (at 100 µM (top of the series)) was “inactive”.

For `CCCCOc1ccc(CC(=O)O)cc1`, the inhibition (at 100 µM (top of the series)) was “inactive”.

In the case of `CCCOc1ccc(CC(=O)OC)cc1`, the inhibition (at 100 µM (top of the series)) is reported as “inactive”.

With `CC(C)(C(=O)NO)c1ccccc1` the IC50 was 54.6 µM.

Work on `O=C(Cc1ccc2c(c1)CCCC2)NO` yielded an IC50 of 8.93 µM.

`Cc1ccc(CC(=O)NO)cc1` was tested, and the IC50 was 33.6 µM.

Work on `COc1ccc(CC(=O)NO)cc1` yielded an IC50 of 16.4 µM.

Work on `O=C(NO)c1cccc2ccccc12` yielded an IC50 of 10.1 µM.

Compound `CC(C)COc1ccc(CC(=O)NO)cc1` has an IC50 of 11.4 µM.
